Assay outcomes from PubChem.
SKKanGAS inh: blocks kanamycin growth of S. pyogenes SKKanGAS strain. BacTiter-Glo, 6 h. inhibition, % at 7.5 µM. 1.3% of 300,000 active. AID 1662;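 active means mean replicate score, as percent of positive control median, at least 50; inconclusive means mean below 50 but one replicate at or above 50; inactive means mean and every replicate below 50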;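 further: strain carries kanamycin resistance gene driven by streptokinase promoter and grows in 40 µg/ml kanamycin; loss of luminescence reflects streptokinase promoter inhibition or plain growth inhibition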
CSC inhib: cancer stem cell inhibition; 1.1% of 300,000 active; inhibition, % at 7.5 µM; cancer stem cell-like cells viability, luminescence; in the data active means inhibition above about 75%; inconclusive means no clear call, values can overlap the other calls; tested in HMLE shEcad cells
Beta cell apopt: blocks beta cell apoptosis; INS-1E cytokine-induced death, ATP luminescence, 48 h; percent of positive-control rescue, neutral wells zero; protection from apoptosis, % (test concentration not listed); 0.8% of 300,000 active; AID 435005;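 active means Every replicate reaches about 75%, or at least half do and their mean reaches it too, limit read from the data; inconclusive means At least half of replicates reach the limit but their mean does not; inactive means Under half of replicates reach the limit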;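 further: higher means more ATP so stronger rescue from cytokine killing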
Mdm2-MdmX inh: human Mdm2/MdmX binding inhibition. O15151+Q00987. inhibition, % at 8 µM. 3% of 330,000 active. SaOS-2 split-luciferase Mdm2/MdmX complementation, luminescence. AID 485346;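 active means inhibition of at least 50% at 8 µM in the primary screen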
Target sequence (O15151 whole entry, looked up): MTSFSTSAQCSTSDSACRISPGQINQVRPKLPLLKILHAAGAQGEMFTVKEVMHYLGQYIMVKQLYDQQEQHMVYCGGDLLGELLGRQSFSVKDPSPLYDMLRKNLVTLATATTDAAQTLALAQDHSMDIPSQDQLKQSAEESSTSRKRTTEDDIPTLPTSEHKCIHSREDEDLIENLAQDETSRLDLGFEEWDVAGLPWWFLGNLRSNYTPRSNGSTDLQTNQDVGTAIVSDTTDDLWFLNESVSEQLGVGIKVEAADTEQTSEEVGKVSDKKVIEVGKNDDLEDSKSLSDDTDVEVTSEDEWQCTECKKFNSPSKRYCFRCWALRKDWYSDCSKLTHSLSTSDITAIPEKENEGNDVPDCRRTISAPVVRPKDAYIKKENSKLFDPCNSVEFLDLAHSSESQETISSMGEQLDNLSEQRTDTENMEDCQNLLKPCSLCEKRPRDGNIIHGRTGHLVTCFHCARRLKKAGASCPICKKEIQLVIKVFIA
Target sequence (Q00987 whole entry, looked up): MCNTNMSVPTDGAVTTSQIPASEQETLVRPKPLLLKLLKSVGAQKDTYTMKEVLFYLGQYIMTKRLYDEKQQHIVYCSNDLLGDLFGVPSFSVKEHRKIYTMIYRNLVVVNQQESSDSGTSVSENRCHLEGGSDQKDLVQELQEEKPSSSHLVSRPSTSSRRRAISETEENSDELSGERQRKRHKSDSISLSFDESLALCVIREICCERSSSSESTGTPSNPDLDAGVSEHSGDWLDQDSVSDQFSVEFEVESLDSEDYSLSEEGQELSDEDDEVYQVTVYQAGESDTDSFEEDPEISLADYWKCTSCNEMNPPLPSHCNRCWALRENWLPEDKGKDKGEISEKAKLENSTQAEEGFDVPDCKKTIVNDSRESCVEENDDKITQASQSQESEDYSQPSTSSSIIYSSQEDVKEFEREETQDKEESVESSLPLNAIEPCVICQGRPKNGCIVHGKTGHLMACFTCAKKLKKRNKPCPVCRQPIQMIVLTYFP
Calb FLC: affects C. albicans growth with fluconazole | C. albicans CaCi-2 (fluconazole-resistant clinical isolate) + fluconazole, Alamar Blue growth, 48 h | growth inhibition, % (test concentration not listed) | 0.57% of 300,000 active;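 active means growth inhibition above about 58% in most replicates, limit read from the data, passing the limit was not always enough; inconclusive means exactly half the replicates above a set limit; inactive means most replicates below a set limit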;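 further: all wells also contain fluconazole at 8 µg/ml as a sub-toxic cotreatment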
T cruzi inh: blocks replication of Trypanosoma cruzi. inhibition, % (no concentration beside the values). T. cruzi beta-gal in NIH3T3, luminescence, 90 h. 1.4% of 300,000 active;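 active means mean inhibition across valid replicates above about 55%, limit read from the data; inconclusive means mean below that limit but half or more replicates reach it; inactive means mean below it, under half of replicates reach it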;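 further: signal also drops with host cell toxicity which is not excluded here; higher percent means less beta-gal luminescence so fewer parasites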
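Test system: β-gal T. cruzi (Tulahuen C4) inside NIH/3T3 cells / Quantity: 5,000 cells/well / Measured by: luminescence from GalScreen with 0.05% NP40, read after 60 min / Medium: DMEM plus 2% FBS / Measure: parasite load inhibition, % / Reagent: Tulahuen C4 trypomastigotes, 5000/well / Schedule: co-culture of at least 90 h after 3 h attachment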
Mdm2 MdmX conf: confirmation of human Mdm2/MdmX interaction inhibitors; shares compounds with Mdm2-MdmX inh; Mdm2-MdmX binding, luminescent assay; inhibition, % at 8 µM; 55% of 10,000 active; in the data active means inhibition above about 40%
FLuc counter: inhibits full-length luciferase, flagging false Mdm2/MdmX hits. shares compounds with Mdm2-MdmX inh. 77% of 6,200 active. inhibition, % at 8 µM. SaOS-2 full-length luciferase counterscreen, luminescence;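 active means mean inhibition at 8 µM reaching about 37%, which flags the compound as non-specific, limit read from the data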;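 further: p53-null SaOS-2 cells with luciferase driven by a doxycycline-inducible promoter; compound on cells about two nights before reading with doxycycline added after day one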
Each line names hits and unclear results; the compound was inactive in the other large screens (follow-up assays come after a bar, where shown). Rows were chosen to be rich in hits. Some 5.7% of all compounds tested hit in one or more screens of this group.

CCc1ccc(C(=O)Nc2nc3ccccc3[nH]2)cc1	SKKanGAS inh 63, Mdm2-MdmX inh 56 | Mdm2 MdmX conf 52 | FLuc counter 72
O=C(CN(C(=O)c1ccccc1Cl)C1CCCCC1)Nc1ccc(Cl)c([N+](=O)[O-])c1	none
O=C(c1cnn(C(=O)c2ccco2)c1)c1cc(F)ccc1O	none (no result: SKKanGAS inh, Calb FLC, T cruzi inh)
COc1ccc(C2=Nn3c(nnc3-c3ccco3)SC2)cc1OC	Mdm2-MdmX inh 55 | Mdm2 MdmX conf inactive
CCn1c(O)c(C=C2N=c3ccccc3=N2)sc1=S	none
C(=N\Nc1nc2ccccc2[nH]1)/c1cccc2cccnc12	CSC inhib 100, Mdm2-MdmX inh 65 (no result: Beta cell apopt) | Mdm2 MdmX conf 66 | FLuc counter 45
C/C=C(\C)C(=O)OC1CC(C)(C)C[C@H]2C3=CC[C@@H]4[C@@]5(C)CCC(O[C@@H]6O[C@@H](C(=O)O)[C@@H](O)C(O[C@@H]7OC[C@H](O)[C@@H](O)[C@@H]7O[C@@H]7OC(CO)C(O)[C@@H](O)[C@@H]7O)C6O[C@@H]6OC(CO)C(O)C(O)C6O)[C@@](C)(CO)[C@@H]5CC[C@]4(C)[C@]3(C)CC(O)[C@@]12CO (stereo not given in full)	Mdm2-MdmX inh 55 (no result: SKKanGAS inh, CSC inhib, Calb FLC, T cruzi inh) | Mdm2 MdmX conf inactive | FLuc counter 48
CC1(C)Cc2c(c(N3CCOCC3)nc3sc4c(NCC5CCCO5)nnnc4c23)CS1 (stereo not given)	Mdm2-MdmX inh 70 | Mdm2 MdmX conf 52 | FLuc counter 69
COc1ccc(CNC(=O)CSc2cccc3cccnc23)cc1	none (no result: CSC inhib, Beta cell apopt)
CC(C)CN(C(=O)COC(=O)Cc1cccc2ccccc12)c1c(N)n(Cc2ccccc2)c(=O)[nH]c1=O	none
C=C[C@@H]1c2cc(C)ccc2N(S(=O)(=O)c2ccc(C)cc2)[C@H](c2ccccc2)C1(C#N)S(=O)(=O)c1ccccc1 (stereo not given in full)	none (no result: SKKanGAS inh, Calb FLC, T cruzi inh)
Cc1csc(Cn2c(CN(C)C)nc3ccccc3c2=O)n1	none (no result: SKKanGAS inh)
C=CCSc1nnc(NC(=O)c2nc(SCC)ncc2Cl)s1	none
CC(=O)Nc1nonc1-c1nc2ccccc2n1CCC(C)C	Mdm2-MdmX inh 56 | Mdm2 MdmX conf 50 | FLuc counter 45
O=C(NCCc1ccc(Cl)cc1)C1CC(=O)N(C2CCCC2)C1 (stereo not given)	none
NS(=O)(=O)c1ccc(NC(=O)/C=C/c2cn(-c3ccccc3)nc2-c2cccc(Cl)c2)cc1	Mdm2-MdmX inh 50.2 | Mdm2 MdmX conf inactive
CNC(=O)c1ccccc1Sc1ccccc1C#N	none
CC(C)Nc1ccc(Nc2ccnc3cc4ccccc4cc23)cc1	CSC inhib 108, Beta cell apopt 125, Mdm2-MdmX inh 95, T cruzi inh 58 | Mdm2 MdmX conf 100 | FLuc counter 51
COc1ccccc1Nc1nc(NCCO)nc(N)c1[N+](=O)[O-]	Mdm2-MdmX inh 62 | Mdm2 MdmX conf inactive
CCN(C(=O)COC(=O)c1ccc2c(c1)OCO2)c1ccc(F)cc1	none (no result: SKKanGAS inh, Calb FLC, T cruzi inh)
O=C(NCCCc1ccccc1)c1c(O)nc2sccn2c1=O	Mdm2-MdmX inh 75 (no result: Beta cell apopt) | Mdm2 MdmX conf 57 | FLuc counter 52
O=C(CCCN1C(=O)/C(=C\c2ccccc2)SC1=S)Nc1ccc(O)cc1C(=O)O	none
COc1ccc(NC2c3ccccc3C(=O)N2c2cccnc2)cc1 (stereo not given)	none
COc1ccc(-c2nc(-c3ccc4c(c3)OCO4)[nH]c2-c2ccc(OC)cc2)cc1	SKKanGAS inh 55.5, Mdm2-MdmX inh 67.4 (no result: CSC inhib) | Mdm2 MdmX conf inactive
COC(=O)c1c(NC(=O)CN(C)CC(=O)Nc2ccc(C)cc2)sc2c1CCC(C)C2 (stereo not given)	none (no result: SKKanGAS inh, CSC inhib, Calb FLC, T cruzi inh)
CC(C)n1c(O)c(/C=C2\C=NN=C2c2ccccc2)sc1=S	Mdm2-MdmX inh 61 | Mdm2 MdmX conf 43 | FLuc counter 48
C=CCCC(=O)N1CCCC(Cc2cccc(Cl)c2)(C(=O)OCC)C1 (stereo not given)	none (no result: Beta cell apopt)
Cc1c2ccccc2c(C)c2c1ccc1ccccc12	Mdm2-MdmX inh 79 (no result: SKKanGAS inh, Calb FLC, T cruzi inh) | Mdm2 MdmX conf 40 | FLuc counter 98
O=c1c2ccccc2nc2sc(Nc3cccc(Cl)c3)nn12	Mdm2-MdmX inh 73 (no result: SKKanGAS inh, Calb FLC, T cruzi inh) | Mdm2 MdmX conf inactive
CCOc1ccccc1NC(=O)NC1(C(=O)NCc2cccnc2)CCCCC1	none
CN(c1cccc(NC(=O)CN2C(=O)c3ccccc3S2(=O)=O)c1)S(C)(=O)=O	Mdm2-MdmX inh 51 | Mdm2 MdmX conf inactive | FLuc counter 82
O=C(O)CN1C(=O)/C(=C\c2ccccc2OCc2ccc(Cl)cc2)SC1=S	none
COc1ccc2cc1Oc1ccc(cc1)C[C@H]1c3cc(c(OC)cc3CCN1C)Oc1c(OC)c(OC)cc3c1[C@H](C2)N(C)CC3	Mdm2-MdmX inh 100 (no result: Calb FLC) | Mdm2 MdmX conf 100 | FLuc counter 52
